Measured values reported in ChEMBL document CHEMBL5352489, “Development of potent and selective degraders of PI5P4Kγ” (Eur J Med Chem, 2023).
The source made the active and inactive calls.

How the values were obtained:
[1] = target: T1, Phosphatidylinositol 5-phosphate 4-kinase type-2 beta (Homo sapiens) (UniProt P78356); assay: Binding affinity to full length wild type human PI5P4Kbeta by KINOMEscan KdELECT assay
T1 sequence (whole entry): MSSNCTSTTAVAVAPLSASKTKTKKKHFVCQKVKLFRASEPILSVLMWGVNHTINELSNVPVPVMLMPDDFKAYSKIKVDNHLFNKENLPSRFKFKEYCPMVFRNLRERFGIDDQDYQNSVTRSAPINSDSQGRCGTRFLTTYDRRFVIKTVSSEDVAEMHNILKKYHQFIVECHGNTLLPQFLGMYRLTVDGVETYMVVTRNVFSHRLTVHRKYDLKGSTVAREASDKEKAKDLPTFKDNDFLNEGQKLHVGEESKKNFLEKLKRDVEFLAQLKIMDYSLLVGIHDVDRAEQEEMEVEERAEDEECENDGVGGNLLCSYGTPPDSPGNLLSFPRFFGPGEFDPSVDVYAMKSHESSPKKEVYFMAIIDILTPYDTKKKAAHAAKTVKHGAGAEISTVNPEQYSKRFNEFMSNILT

[2] = target: T2, Phosphatidylinositol 5-phosphate 4-kinase type-2 alpha (Homo sapiens) (UniProt P48426); assay: Binding affinity to full length recombinant human PI5P4Kalpha incubated for 30 mins in presence of ATP by HTRF assay
T2 sequence (whole entry): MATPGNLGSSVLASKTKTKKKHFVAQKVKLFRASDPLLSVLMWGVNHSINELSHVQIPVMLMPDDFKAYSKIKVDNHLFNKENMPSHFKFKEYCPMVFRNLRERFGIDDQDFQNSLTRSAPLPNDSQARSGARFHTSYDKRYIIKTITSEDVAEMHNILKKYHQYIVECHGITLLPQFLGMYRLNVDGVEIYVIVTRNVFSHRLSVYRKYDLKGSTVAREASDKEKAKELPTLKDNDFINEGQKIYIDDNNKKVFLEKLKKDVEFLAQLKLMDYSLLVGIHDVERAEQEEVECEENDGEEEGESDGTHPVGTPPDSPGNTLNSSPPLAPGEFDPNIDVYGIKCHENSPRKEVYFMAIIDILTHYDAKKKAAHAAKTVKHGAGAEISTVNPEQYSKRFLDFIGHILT

[3] = target: T1, Phosphatidylinositol 5-phosphate 4-kinase type-2 beta (Homo sapiens); assay: Induction of PI5P4Kbeta degradation in human MOLT-4 cells at 1 to 10 uM incubated for 6 hrs by Immunoblot analysis; type: cell-based; details: dose 1-10 µM
Summary of the method: (§1)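 MOLT-4 cells were grown in RPMI-1640 with L-glutamine, 10% FBS and 1% penicillin/streptomycin, then exposed to compound for 6 h. Cells were lysed in RIPA buffer (pH 8.0) with protease and phosphatase inhibitors, and protein was measured by BCA. Equal protein was run on 4–12% gels and blotted to PVDF. Membranes were probed with PI5P4Kα or PI5P4Kβ antibody at 4 °C overnight, then with IRDye secondary for 1 h at RT, and imaged on an Odyssey.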

[4] = target: T2, Phosphatidylinositol 5-phosphate 4-kinase type-2 alpha (Homo sapiens); assay: Induction of PI5P4Kalpha degradation in human MOLT-4 cells at 1 to 10 uM incubated for 6 hrs by Immunoblot analysis; type: cell-based; details: dose 1-10 µM; summary of the method: as §1

Measured: Activity

Cc1ncsc1-c1ccc([C@H](C)NC(=O)[C@@H]2C[C@@H](O)CN2C(=O)[C@@H](NC(=O)CCC(=O)Nc2ccc(C(=O)Nc3cccc(Nc4cc(-c5c[nH]c6ccccc56)ncn4)c3)cc2)C(C)(C)C)cc1
inactive: all assays above

Cc1ncsc1-c1ccc([C@H](C)NC(=O)[C@@H]2C[C@@H](O)CN2C(=O)[C@@H](NC(=O)CCCCC(=O)Nc2ccc(C(=O)Nc3cccc(Nc4cc(-c5c[nH]c6ccccc56)ncn4)c3)cc2)C(C)(C)C)cc1
inactive: all assays above

Cc1ncsc1-c1ccc([C@H](C)NC(=O)[C@@H]2C[C@@H](O)CN2C(=O)[C@@H](NC(=O)CCCCCCCCC(=O)Nc2ccc(C(=O)Nc3cccc(Nc4cc(-c5c[nH]c6ccccc56)ncn4)c3)cc2)C(C)(C)C)cc1
inactive: all assays above

CC(=O)N[C@H](C(=O)N1C[C@H](O)C[C@H]1C(=O)N[C@@H](C)c1ccc(-c2scnc2C)cc1OCCCCCNC(=O)c1ccc(C(=O)Nc2cccc(Nc3cc(-c4c[nH]c5ccccc45)ncn3)c2)cc1)C(C)(C)C
inactive: all assays above

Cc1ncsc1-c1ccc([C@H](C)NC(=O)[C@@H]2C[C@@H](O)CN2C(=O)C(NC(=O)CCCCCCC(=O)Nc2ccc(C(=O)Nc3cccc(Nc4cc(-c5c[nH]c6ccccc56)ncn4)c3)cc2)C(C)(C)C)cc1 (single isomer, unassigned)
inactive: all assays above
